{
  "source": "ChEMBL document CHEMBL3576866",
  "about": "“Discovery of a Cyclic Boronic Acid β-Lactamase Inhibitor (RPX7009) with Utility vs Class A Serine Carbapenemases” (J Med Chem, 2015)",
  "key": {"Klebsiella pneumoniae [1]": {"tested_on": "Klebsiella pneumoniae", "test": "Inhibition of Klebsiella pneumoniae KP1087 KPC-2 assessed as meropenem MIC at 4 ug/ml by broth microdilution method", "how_it_was_run": "(§1)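 CLSI broth microdilution (M07-A9, 2012) MIC of the carbapenem against clinical serine carbapenemase-producing strain, tested alone and with the inhibitor held at a fixed 4 μg/mL.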"}, "[2]": {"molecular_target": "T1, Beta-lactamase SHV-1 (Klebsiella pneumoniae) (UniProt P0AD64)", "T1 sequence (whole entry)": "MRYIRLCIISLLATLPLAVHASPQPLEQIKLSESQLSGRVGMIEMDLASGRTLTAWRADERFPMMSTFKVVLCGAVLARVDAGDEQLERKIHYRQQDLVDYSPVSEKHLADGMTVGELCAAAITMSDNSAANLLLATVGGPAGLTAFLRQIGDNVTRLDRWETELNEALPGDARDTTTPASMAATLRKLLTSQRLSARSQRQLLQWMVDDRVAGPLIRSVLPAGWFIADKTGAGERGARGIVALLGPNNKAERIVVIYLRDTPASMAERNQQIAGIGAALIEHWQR", "test": "Inhibition of Klebsiella pneumoniae KP1082 SHV-1 assessed as meropenem MIC at 4 ug/ml by broth microdilution method", "how_it_was_run": "as §1"}, "Klebsiella pneumoniae [3]": {"tested_on": "Klebsiella pneumoniae", "test": "Inhibition of Klebsiella pneumoniae KP1004 SHV-11 assessed as biapenem MIC at 4 ug/ml by broth microdilution method", "how_it_was_run": "as §1"}, "[4]": {"test": "Cmax in rat at 1000 mg/kg, iv administered as 0.5 hrs infusion by HPLC-MS method", "type": "ADME, organism-based", "design": "dose 1000 mg/kg, route intravenous", "details": "in vivo"}, "[5]": {"test": "Inhibition of Escherichia coli recombinant CMY-2 assessed as substrate nitrocefin degradation preincubated for 10 mins followed by substrate addition measured every 10 secs for 10 mins by spectrophotometric analysis", "how_it_was_run": "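β-Lactamases purified from overexpressing recombinant E. coli. Enzyme preincubated with inhibitor at varying concentrations for 10 min at room temperature in 50 mM Na phosphate pH 7.0, 0.1 mg/mL BSA. Then 50 μM nitrocefin (final) added and cleavage read at 490 nm every 10 s for 10 min. Ki derived by the Waley method.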"}, "[6]": {"molecular_target": "Beta-lactamase (Klebsiella pneumoniae) (UniProt Q93LQ9)", "sequence (Q93LQ9 as listed by the source)": "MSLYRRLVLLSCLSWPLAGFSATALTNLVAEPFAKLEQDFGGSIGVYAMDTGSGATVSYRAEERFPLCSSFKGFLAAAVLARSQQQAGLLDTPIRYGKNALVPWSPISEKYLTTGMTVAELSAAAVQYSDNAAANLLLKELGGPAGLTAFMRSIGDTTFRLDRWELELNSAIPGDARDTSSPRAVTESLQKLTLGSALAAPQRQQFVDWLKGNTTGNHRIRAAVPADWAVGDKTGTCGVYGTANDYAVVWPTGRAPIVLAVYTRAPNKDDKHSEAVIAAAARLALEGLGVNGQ", "test": "Inhibition of Klebsiella pneumoniae KP1083 KPC-3 assessed as biapenem MIC at 4 ug/ml by broth microdilution method", "how_it_was_run": "as §1"}, "[7]": {"molecular_target": "T1, Beta-lactamase SHV-1 (Klebsiella pneumoniae)", "test": "Inhibition of Klebsiella pneumoniae KP1082 SHV-1 assessed as biapenem MIC at 4 ug/ml by broth microdilution method", "how_it_was_run": "as §1"}, "Klebsiella pneumoniae [8]": {"tested_on": "Klebsiella pneumoniae", "test": "Inhibition of Klebsiella pneumoniae KP1008 KPC-2 assessed as biapenem MIC at 4 ug/ml by broth microdilution method", "how_it_was_run": "as §1"}, "[9]": {"molecular_target": "Carbapenem-hydrolyzing beta-lactamase KPC (Klebsiella oxytoca) (UniProt Q848S6)", "sequence (Q848S6 whole entry)": "as the sequence (Q93LQ9 as listed by the source) above", "test": "Inhibition of Klebsiella oxytoca KX1017 KPC-2 assessed as imipenem MIC at 4 ug/ml by broth microdilution method"}, "Plasminogen": {"molecular_target": "Plasminogen (Homo sapiens, UniProt P00747)", "sequence (P00747 97-580 limits assumed)": "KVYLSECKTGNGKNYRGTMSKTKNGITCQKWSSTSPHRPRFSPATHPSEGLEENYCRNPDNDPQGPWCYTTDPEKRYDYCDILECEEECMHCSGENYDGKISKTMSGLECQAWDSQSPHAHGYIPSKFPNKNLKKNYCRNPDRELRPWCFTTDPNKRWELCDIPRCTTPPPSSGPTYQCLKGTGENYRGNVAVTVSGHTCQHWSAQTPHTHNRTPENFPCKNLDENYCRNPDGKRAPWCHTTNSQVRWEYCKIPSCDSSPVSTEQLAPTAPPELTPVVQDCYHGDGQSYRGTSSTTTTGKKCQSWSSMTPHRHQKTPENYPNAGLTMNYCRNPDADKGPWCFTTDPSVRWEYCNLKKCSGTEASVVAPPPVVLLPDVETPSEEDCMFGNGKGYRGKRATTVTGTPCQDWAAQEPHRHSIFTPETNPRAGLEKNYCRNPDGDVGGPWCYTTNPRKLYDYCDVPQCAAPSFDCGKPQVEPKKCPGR", "sequence (P00747 581-810 limits assumed)": "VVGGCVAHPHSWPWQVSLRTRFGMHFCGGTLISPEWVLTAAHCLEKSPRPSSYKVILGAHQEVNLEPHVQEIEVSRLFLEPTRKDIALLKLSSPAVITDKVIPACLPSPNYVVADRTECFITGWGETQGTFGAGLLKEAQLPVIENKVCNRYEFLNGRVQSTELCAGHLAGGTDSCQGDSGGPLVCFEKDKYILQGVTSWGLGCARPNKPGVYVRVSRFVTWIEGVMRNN", "test": "Inhibition of plasmin (unknown origin) using H-D-VLK-pNA as substrate preincubated for 10 mins followed by substrate addition measured for 30 mins by spectrophotometric analysis", "how_it_was_run": "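Commercial plasmin in 100 mM Tris-HCl, pH 7.5, 100 mM NaCl. Exposed 10 min at 37 °C to varied inhibitor concentrations before H-D-VLK-pNA (listed at 200 μM), then absorbance read over 30 min. Rates were vs a no-treatment control; IC50 is the concentration giving 50% inhibition.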"}, "Escherichia coli [10]": {"tested_on": "Escherichia coli", "test": "Inhibition of Escherichia coli EC1009 TEM-10 assessed as cefepime MIC at 4 ug/ml by broth microdilution method", "how_it_was_run": "(§2)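 CLSI broth microdilution (M07-A9) against clinical strains expressing serine β-lactamases.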"}, "Klebsiella aerogenes": {"tested_on": "Klebsiella aerogenes", "test": "Inhibition of Enterobacter aerogenes EA1028 OXA-30 assessed as cefepime MIC at 4 ug/ml by broth microdilution method", "how_it_was_run": "as §2"}, "[11]": {"molecular_target": "Beta lactamase TEM-1 (Klebsiella pneumoniae) (UniProt Q7B899)", "sequence (Q7B899 as listed by the source)": "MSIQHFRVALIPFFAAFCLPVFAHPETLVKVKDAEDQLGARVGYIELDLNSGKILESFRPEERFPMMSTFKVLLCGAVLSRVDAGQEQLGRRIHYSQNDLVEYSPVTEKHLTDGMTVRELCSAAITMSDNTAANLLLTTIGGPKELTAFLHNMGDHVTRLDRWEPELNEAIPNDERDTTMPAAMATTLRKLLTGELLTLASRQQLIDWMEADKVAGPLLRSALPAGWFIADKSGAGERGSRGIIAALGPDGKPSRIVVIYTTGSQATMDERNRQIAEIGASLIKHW", "test": "Inhibition of Klebsiella pneumoniae KP1084 TEM-1 assessed as imipenem MIC at 4 ug/ml by broth microdilution method"}, "Klebsiella pneumoniae [12]": {"tested_on": "Klebsiella pneumoniae", "test": "Inhibition of Klebsiella pneumoniae KP1009 CTX-M-15 assessed as cefepime MIC at 4 ug/ml by broth microdilution method"}, "[13]": {"test": "Volume of distribution in rat at 100 mg/kg, iv administered as 0.5 hrs infusion by HPLC-MS method", "type": "ADME, organism-based", "details": "in vivo"}, "Klebsiella pneumoniae [14]": {"tested_on": "Klebsiella pneumoniae", "test": "Inhibition of Klebsiella pneumoniae KP1087 SHV-11 assessed as imipenem MIC at 4 ug/ml by broth microdilution method", "how_it_was_run": "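CLSI broth microdilution (M07-A9) against clinical K. pneumoniae strain KP1087 (KPC-2, CTX-M-15, SHV-11, TEM-1); carbapenem MIC (μg/mL) read with the inhibitor held at a fixed 4 μg/mL, alongside carbapenem alone.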"}, "Enterobacter cloacae": {"tested_on": "Enterobacter cloacae", "test": "Inhibition of Enterobacter cloacae ECL1058 SHV-11 assessed as meropenem MIC at 4 ug/ml by broth microdilution method"}, "Klebsiella oxytoca": {"tested_on": "Klebsiella oxytoca", "test": "Inhibition of Klebsiella oxytoca KX1017 OXA-2 assessed as ertapenem MIC at 4 ug/ml by broth microdilution method"}, "Escherichia coli [15]": {"tested_on": "Escherichia coli", "test": "Inhibition of Escherichia coli EC1008 CTX-M-3 assessed as cefepime MIC at 4 ug/ml by broth microdilution method", "how_it_was_run": "as §2"}, "Escherichia coli [16]": {"tested_on": "Escherichia coli", "test": "Inhibition of Escherichia coli EC1011 TEM-26 assessed as cefepime MIC at 4 ug/ml by broth microdilution method", "how_it_was_run": "as §2"}, "[17]": {"test": "Half life in rat at 300 mg/kg, iv administered as 0.5 hrs infusion by HPLC-MS method", "type": "ADME, organism-based", "details": "in vivo"}, "[18]": {"test": "Clearance in rat at 1000 mg/kg, iv administered as 0.5 hrs infusion by HPLC-MS method", "type": "ADME, organism-based", "details": "in vivo"}, "[19]": {"test": "Clearance in rat at 100 mg/kg, iv administered as 0.5 hrs infusion by HPLC-MS method", "type": "ADME, organism-based", "details": "in vivo"}, "[20]": {"molecular_target": "Carbapenem-hydrolyzing beta-lactamase KPC (Klebsiella oxytoca) (UniProt Q848S6)", "test": "Inhibition of Klebsiella oxytoca KX1017 KPC-2 assessed as ertapenem MIC at 4 ug/ml by broth microdilution method"}, "[21]": {"molecular_target": "T2, Class A carbapenemase (Enterobacter cloacae) (UniProt A7WP95)", "T2 sequence (whole entry)": "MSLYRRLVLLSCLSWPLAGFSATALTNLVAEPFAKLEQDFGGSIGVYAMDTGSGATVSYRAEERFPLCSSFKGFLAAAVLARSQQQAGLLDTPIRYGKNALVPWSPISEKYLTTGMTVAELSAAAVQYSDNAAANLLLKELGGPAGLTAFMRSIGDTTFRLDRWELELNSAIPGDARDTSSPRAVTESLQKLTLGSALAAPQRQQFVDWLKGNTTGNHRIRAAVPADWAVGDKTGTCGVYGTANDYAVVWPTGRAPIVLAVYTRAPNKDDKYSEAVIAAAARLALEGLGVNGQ", "test": "Inhibition of Enterobacter cloacae ECL1058 KPC-3 assessed as meropenem MIC at 4 ug/ml by broth microdilution method"}, "[22]": {"molecular_target": "Beta-lactamase TEM (Enterobacter cloacae) (UniProt Q6W9J1)", "sequence (Q6W9J1 as listed by the source)": "as the sequence (Q7B899 as listed by the source) above", "test": "Inhibition of Enterobacter cloacae ECL1058 TEM-1 assessed as biapenem MIC at 4 ug/ml by broth microdilution method"}, "Klebsiella pneumoniae [23]": {"tested_on": "Klebsiella pneumoniae", "test": "Inhibition of Klebsiella pneumoniae KP1004 SHV-11 assessed as ertapenem MIC at 4 ug/ml by broth microdilution method", "how_it_was_run": "as §1"}},
  "note": "pIC50, pKi: −log10 of the molar value.",
  "data": [
    {"smiles": "O=C(O)C[C@@H]1CC[C@H](NC(=O)Cc2cccs2)B(O)O1", "note": "[VABORBACTAM]", "values": [
      {"measurement": "MIC", "setting": "Klebsiella pneumoniae [1]", "result": 1, "unit": "µg/mL"},
      {"measurement": "MIC", "setting": "[2]", "result": "< 0.06", "unit": "µg/mL"},
      {"measurement": "MIC", "setting": "Klebsiella pneumoniae [3]", "result": "≤ 0.06", "unit": "µg/mL"},
      {"measurement": "Cmax", "setting": "[4]", "result": 2600, "unit": "µg/mL"},
      {"measurement": "pKi", "setting": "[5]", "result": 7.00},
      {"measurement": "MIC", "setting": "[6]", "result": "< 0.06", "unit": "µg/mL"},
      {"measurement": "MIC", "setting": "[7]", "result": "< 0.06", "unit": "µg/mL"},
      {"measurement": "MIC", "setting": "Klebsiella pneumoniae [8]", "result": "≤ 0.06", "unit": "µg/mL"},
      {"measurement": "MIC", "setting": "[9]", "result": 0.13, "unit": "µg/mL"},
      {"measurement": "pIC50", "setting": "Plasminogen", "result": "< 3.00"},
      {"measurement": "MIC", "setting": "Escherichia coli [10]", "result": 4, "unit": "µg/mL"},
      {"measurement": "MIC", "setting": "Klebsiella aerogenes", "result": 0.5, "unit": "µg/mL"},
      {"measurement": "MIC", "setting": "[11]", "result": 0.25, "unit": "µg/mL"},
      {"measurement": "MIC", "setting": "Klebsiella pneumoniae [12]", "result": 2, "unit": "µg/mL"},
      {"measurement": "Vd", "setting": "[13]", "result": 0.97, "unit": "L/kg"},
      {"measurement": "MIC", "setting": "Klebsiella pneumoniae [14]", "result": 0.25, "unit": "µg/mL"},
      {"measurement": "MIC", "setting": "Enterobacter cloacae", "result": "< 0.06", "unit": "µg/mL"},
      {"measurement": "MIC", "setting": "Klebsiella oxytoca", "result": 0.25, "unit": "µg/mL"},
      {"measurement": "MIC", "setting": "Escherichia coli [15]", "result": 4, "unit": "µg/mL"},
      {"measurement": "MIC", "setting": "Escherichia coli [16]", "result": 2, "unit": "µg/mL"},
      {"measurement": "half-life", "setting": "[17]", "result": 15.6, "unit": "min"},
      {"measurement": "clearance", "setting": "[18]", "result": 16.2, "unit": "mL/min/kg"},
      {"measurement": "clearance", "setting": "[19]", "result": 26.7, "unit": "mL/min/kg"},
      {"measurement": "MIC", "setting": "[20]", "result": 0.25, "unit": "µg/mL"},
      {"measurement": "MIC", "setting": "[21]", "result": "< 0.06", "unit": "µg/mL"},
      {"measurement": "MIC", "setting": "[22]", "result": "< 0.06", "unit": "µg/mL"},
      {"measurement": "MIC", "setting": "Klebsiella pneumoniae [23]", "result": "≤ 0.06", "unit": "µg/mL"}
    ]}
  ]
}
